The source of these data is ChEMBL document CHEMBL4251593, “Nontoxic combretafuranone analogues with high in vitro antibacterial activity” (Eur J Med Chem, 2018).

Assay [1] concerns Pseudomonas aeruginosa. Description: Antibacterial activity against Pseudomonas aeruginosa ATCC 9027 after 48 hrs by microdilution assay. Format: functional. Conditions: ATCC 9027, 48 h. A digest of the protocol: (§1)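 Broth microdilution in Mueller-Hinton medium buffered to pH 7.4 (±0.2), with DMSO as diluent at no more than 2% final. Compounds were tested as 2-fold serial dilutions from 2000 to 0.488 µmol/l. The inoculum was 0.5 McFarland (1.5×10^8 cfu/ml). Plates were held at 37 °C and read visually at 24 and 48 h. MIC was taken as 95% growth inhibition versus control, determined twice in duplicate.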
Background: Dilution methods test growth across graded concentrations, often in twofold steps.

Assay [2] has as its system Escherichia coli. Nature of the assay: Antibacterial activity against Escherichia coli ATCC 8739 after 24 hrs by microdilution assay. The format is functional. Conditions: ATCC 8739, 24 h. A digest of the protocol:
as §1

For assay [3], the system named is Escherichia coli. Nature of the assay: Antibacterial activity against Escherichia coli ATCC 8739 after 48 hrs by microdilution assay. Format: functional. Conditions: ATCC 8739, 48 h. A digest of the protocol:
as §1

In assay [4] the test system is Pseudomonas aeruginosa. Description: Antibacterial activity against Pseudomonas aeruginosa ATCC 9027 after 24 hrs by microdilution assay. The format is functional. Conditions: ATCC 9027, 24 h. Put shortly:
as §1

Assay [5] relates to PC-3. Description: Induction of apoptosis in human PC3 cells assessed as caspase 3/7 activity after 24 hrs by caspase-glo luminescent assay. Format: cell-based. Conditions: PC-3, 24 h. Put shortly: (§2)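 Cells were seeded at 500 per well in their growth media and exposed to 12 concentrations from 40 µM to 1 nM, delivered from DMSO, in triplicate. After 24 h, caspase-3/7 activity was read by Caspase-Glo luminescence. Data were normalized and ED50 was fitted by variable-slope nonlinear regression.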

The test system of assay [6] is HepG2. Description: Induction of apoptosis in human HepG2 cells assessed as caspase 3/7 activity after 24 hrs by caspase-glo luminescent assay. Format: cell-based. Conditions: HepG2, 24 h. A digest of the protocol: as §2
For assay [7], the system named is HepG2. Nature of the assay: Cytotoxicity against human HepG2 cells assessed as reduction in cell viability after 48 hrs by ATPlite-based luminescent assay. Conditions: HepG2, 48 h. Put shortly:
(§3)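 Cells were grown […] with 10% FBS, glutamax, NEAA and pen/strep at 37 °C, 5% CO2. Media were DMEM for RPE-1, HepG2 and BJ (BJ plus 10 ng/ml bFGF), F-12K for PC3, and IMDM for K562/HL-60. Cells were seeded at 500 per well and dosed from DMSO at 12 concentrations, 40 µM to 1 nM, in triplicate. After 48 h, intracellular ATP was read by luminescence. ED50 was obtained by variable-slope nonlinear regression.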

The subject of assay [8] is HL-60. Nature of the assay: Induction of apoptosis in human HL60 cells assessed as caspase 3/7 activity after 24 hrs by caspase-glo luminescent assay. Conditions: HL-60, 24 h. Format: cell-based. Put shortly: as §2
Assay [9] relates to K562. Nature of the assay: Cytotoxicity against human K562 cells assessed as reduction in cell viability after 48 hrs by ATPlite-based luminescent assay. Conditions: K562, 48 h. A digest of the protocol: as §3
On the technique in general: In ATP-based viability assays light output follows the ATP content of the culture.

For assay [10], the system named is TERT-RPE1. Description: Cytotoxicity against human RPE1 cells assessed as reduction in cell viability after 48 hrs by ATPlite-based luminescent assay. The following applies: RPE-1, 48 h. A digest of the protocol: as §3
Assay [11] has as its system MCF7. Description: Cytotoxicity against human MCF7 cells assessed as reduction in cell viability after 48 hrs by ATPlite-based luminescent assay. Conditions: MCF7, 48 h.
Assay [12] relates to K562. Nature of the assay: Induction of apoptosis in human K562 cells assessed as caspase 3/7 activity after 24 hrs by caspase-glo luminescent assay. The format is cell-based. Conditions: K562, 24 h. Put shortly:
as §2

Assay [13] deals with BJ. Nature of the assay: Cytotoxicity against human BJ cells assessed as reduction in cell viability after 48 hrs by ATPlite-based luminescent assay. A digest of the protocol: as §3
Assay [14] deals with TERT-RPE1. Nature of the assay: Induction of apoptosis in human RPE1 cells assessed as caspase 3/7 activity after 24 hrs by caspase-glo luminescent assay. The format is cell-based. The following applies: RPE-1, 24 h. A digest of the protocol:
as §2

Assay [15] has as its system PC-3. Nature of the assay: Cytotoxicity against human PC3 cells assessed as reduction in cell viability after 48 hrs by ATPlite-based luminescent assay. Conditions: PC-3, 48 h. Put shortly:
as §3

For assay [16], the system named is HL-60. Description: Cytotoxicity against human HL60 cells assessed as reduction in cell viability after 48 hrs by ATPlite-based luminescent assay. The following applies: HL-60, 48 h. Put shortly:
as §3

Broadly, the IC50 is the concentration at which inhibition is half-maximal.

Molecules are shown by their SMILES. Values after ≈ are worked out from the molar mass of the structure shown. Where only a bound is given, the exact number is not on record here.

Consider `O=C(O)c1cn(C2CC2)c2cc(N3CCNCC3)c(F)cc2c1=O` [CIPROFLOXACIN], for which the MIC95 in assay [1] was determined as 7.81 µM (≈ 2.59 µg/mL); in assay [2] it was 0.06 µM (≈ 0.0199 µg/mL); in [3], 0.06 µM (≈ 0.0199 µg/mL); in assay [4], 3.9 µM (≈ 1.29 µg/mL).

Consider `CCc1ccc(C2=C(c3ccc(Br)cc3)C(=O)OC2)cc1`, for which the IC50 in assay [5] was above 40 µM; in assay [6], above 40 µM; in assay [7] it was above 40 µM; in [8], above 40 µM; in assay [9] it was 0.47 µM; in assay [10] it was 1.3 µM. Further, the IC50 in assay [11] is 13 µM; in assay [12] it was above 40 µM; in assay [13] it was above 40 µM; in [14], above 40 µM; in [15], above 40 µM; in assay [16] it was 1.02 µM.

With `Cc1ccc(C2=C(c3ccc(Cl)c(Cl)c3)C(=O)OC2)cc1`, the IC50 in assay [5] is above 40 µM; in assay [6], above 40 µM; in assay [7] it was above 40 µM; in [8], 0.54 µM; in assay [9], 0.12 µM; in assay [10], 0.54 µM. The 50% inhibitory concentration (IC50) in assay [11] is 15.4 µM; in assay [12], above 40 µM; in assay [13], above 40 µM; in assay [14], 3.5 µM; in assay [15], above 40 µM; in [16], 0.23 µM.

On to `O=C1OCC(c2ccc(Cl)cc2)=C1c1ccc(C(F)(F)F)cc1`, for which the IC50 in assay [5] is above 40 µM; in assay [6], above 40 µM; in [7] it was above 40 µM; in assay [8], above 40 µM; in [9] it was above 40 µM; in assay [10] it was 14.9 µM. Besides, the IC50 in assay [11] was 12.3 µM; in [12], above 40 µM; in [13], above 40 µM; in assay [14], above 40 µM; in [15], above 40 µM; in assay [16], above 40 µM.

Take `CC[C@@]1(O)C(=O)OCc2c1cc1n(c2=O)Cc2cc3ccccc3nc2-1` [CAMPTOTHECIN]: the IC50 in assay [5] is above 40 µM; in assay [6] it was 4.37 µM; in assay [7], 0.43 µM; in assay [8], 0.07 µM; in assay [9], 0.09 µM; in assay [10], above 40 µM. Besides, the IC50 in assay [11] was 0.34 µM; in assay [12], 0.711 µM; in assay [13] it was above 40 µM; in assay [14], 27.2 µM; in assay [15], 0.4 µM; in assay [16] it was 0.02 µM.

For `Cc1ccc(C2=C(c3ccccc3Cl)C(=O)OC2)cc1`, the IC50 in [5] is above 40 µM; in assay [6] it was above 40 µM; in assay [7] it was above 40 µM; in [8], above 40 µM; in [9], 0.78 µM; in [10] it was 2.09 µM. Also, the IC50 in [11] was above 40 µM; in assay [12] it was above 40 µM; in assay [13], above 40 µM; in assay [14], 13.3 µM; in assay [15] it was above 40 µM; in [16], 1.04 µM.
